Several values for one entry are separate records, joined by “and”; a condition that tells them apart may be missing. Equal values may be shown once.
What was measured:
[1] = Ratio of the IC50 value of Mazindol to that of the compound.; format: functional
[2] = molecular target: T1, Sodium-dependent dopamine transporter (Homo sapiens, UniProt Q01959); test: Inhibition of dopamine uptake in HEK cells expressing human dopamine transporter (hDAT); format: functional, cell-based, HEK293
Procedure, shortened: (§1)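 Scraped HEK293 cells expressing hSERT or hDAT in Krebs-HEPES, preincubated 10 min at 25 °C with test compound. Uptake started with [3H]serotonin or [3H]dopamine (20 nM final), stopped after 10 min by filtration on PEI-soaked GF/C filters.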

[3] = molecular target: T1, Sodium-dependent dopamine transporter; test: Displacement of [125I]- RTI-55 from Dopamine transporter expressed in HEK cells; format: cell-based, HEK293
Procedure, shortened: (§2)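 Membranes from HEK293 cells expressing hDAT, hSERT or hNET (10–15 μg protein) preincubated 10 min with test compound in Krebs-HEPES pH 7.4. Two or three experiments in duplicate; IC50 converted to Ki by Cheng-Prusoff.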

[4] = molecular target: T2, Sodium-dependent noradrenaline transporter (Homo sapiens, UniProt P23975); test: Inhibition of NE uptake in HEK cells expressing human noradrenaline transporter (hNET); format: functional, cell-based, HEK293
[5] = molecular target: T2, Sodium-dependent noradrenaline transporter; test: Displacement of [125I]RTI-55 from human Norepinephrine transporter expressed in HEK cells; format: cell-based, HEK293
[6] = molecular target: T3, Sodium-dependent serotonin transporter (Homo sapiens, UniProt P31645); test: Displacement of [125I]- RTI-55 from Serotonin transporter expressed in HEK cells; format: cell-based, HEK293; procedure, shortened: as §2
[7] = molecular target: T3, Sodium-dependent serotonin transporter; test: Inhibition of 5-HT uptake in HEK cells expressing human serotonin transporter (hSERT); format: functional, cell-based, HEK293; procedure, shortened: as §1
[8] = molecular target: Monoamine transporters; Norepinephrine & dopamine (Homo sapiens) (UniProt Q01959+P23975); test: Selectivity ratio as ratio of IC50 value against NET to that of DAT; format: protein assay
[9] = molecular target: Monoamine transporters; serotonin & dopamine (Homo sapiens) (UniProt P31645+Q01959); test: Selectivity ratio as ratio of IC50 value against SERT to that of DAT; format: protein assay
[10] = Discrimination ratio against SERT as ratio of IC50 to that of Ki uptake to SERT.; format: functional
[11] = Discrimination ratio against DAT as ratio of IC50 to that of Ki uptake to DAT.; format: functional
[12] = Discrimination ratio against NET as ratio of IC50 to that of Ki uptake to NET.; format: functional
[13] = molecular target: Sodium-dependent dopamine transporter (Rattus norvegicus, UniProt P23977); test: Ability to displace [3H]WIN-35428 from Dopamine Transporter of rat striatal membrane
Procedure, shortened: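 Rat striatum (male Sprague-Dawley, 200-225 g) homogenised in ice-cold sucrose phosphate buffer pH 7.4, washed, resuspended at 10 mg/mL. Filtration on PEI-soaked GF/B filters, scintillation counting. Four experiments in triplicate.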

[14] = molecular target: T1, Sodium-dependent dopamine transporter; test: Ability to block the uptake of […] at the Dopamine transporter of HEK cells expressing cDNA for the human transporter (hDAT); format: functional, cell-based, HEK293
[15] = molecular target: T2, Sodium-dependent noradrenaline transporter; test: Ability to displace [125I]- RTI-55 binding at the Norepinephrine transporter site on HEK cells expressing cDNA for the human transporter (hNET); format: cell-based, HEK293
Procedure, shortened: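 Membranes from HEK293 cells expressing hDAT, hSERT or hNET (10–15 μg protein) preincubated 10 min with test compound in Krebs-HEPES pH 7.4. Then 40–80 pM [125I]RTI-55 added, 90 min at 25 °C, GF/C filtration. […] Two or three experiments in duplicate; IC50 converted to Ki by Cheng-Prusoff.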

[16] = molecular target: Sodium-dependent dopamine transporter (Rattus norvegicus) (UniProt P23977); test: Ability to displace [3H]WIN-35428 from Dopamine Transporter of rat striatal membrane at a concentration of 10 E-6 M
Sodium-dependent dopamine transporter (Rattus norvegicus), sequence (P23977 whole entry): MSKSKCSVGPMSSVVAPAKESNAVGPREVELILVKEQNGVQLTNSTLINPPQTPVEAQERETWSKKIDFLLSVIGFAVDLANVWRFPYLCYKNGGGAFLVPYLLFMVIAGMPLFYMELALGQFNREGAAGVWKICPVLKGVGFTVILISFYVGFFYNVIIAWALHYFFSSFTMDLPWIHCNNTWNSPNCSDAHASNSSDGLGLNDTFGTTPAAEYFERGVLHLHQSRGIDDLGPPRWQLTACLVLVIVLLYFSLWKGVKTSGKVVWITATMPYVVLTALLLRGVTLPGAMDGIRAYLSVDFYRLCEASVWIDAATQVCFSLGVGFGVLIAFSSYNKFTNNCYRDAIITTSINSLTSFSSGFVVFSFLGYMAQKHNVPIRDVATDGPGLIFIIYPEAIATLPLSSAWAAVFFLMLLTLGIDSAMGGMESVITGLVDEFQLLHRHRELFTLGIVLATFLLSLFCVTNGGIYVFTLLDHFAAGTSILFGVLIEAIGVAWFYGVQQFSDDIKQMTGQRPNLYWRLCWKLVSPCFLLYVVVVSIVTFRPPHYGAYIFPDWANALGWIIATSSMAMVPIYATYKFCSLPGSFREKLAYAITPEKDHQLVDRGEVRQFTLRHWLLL

Monoamine transporters; serotonin & dopamine (Homo sapiens), sequence (P31645 whole entry, looked up): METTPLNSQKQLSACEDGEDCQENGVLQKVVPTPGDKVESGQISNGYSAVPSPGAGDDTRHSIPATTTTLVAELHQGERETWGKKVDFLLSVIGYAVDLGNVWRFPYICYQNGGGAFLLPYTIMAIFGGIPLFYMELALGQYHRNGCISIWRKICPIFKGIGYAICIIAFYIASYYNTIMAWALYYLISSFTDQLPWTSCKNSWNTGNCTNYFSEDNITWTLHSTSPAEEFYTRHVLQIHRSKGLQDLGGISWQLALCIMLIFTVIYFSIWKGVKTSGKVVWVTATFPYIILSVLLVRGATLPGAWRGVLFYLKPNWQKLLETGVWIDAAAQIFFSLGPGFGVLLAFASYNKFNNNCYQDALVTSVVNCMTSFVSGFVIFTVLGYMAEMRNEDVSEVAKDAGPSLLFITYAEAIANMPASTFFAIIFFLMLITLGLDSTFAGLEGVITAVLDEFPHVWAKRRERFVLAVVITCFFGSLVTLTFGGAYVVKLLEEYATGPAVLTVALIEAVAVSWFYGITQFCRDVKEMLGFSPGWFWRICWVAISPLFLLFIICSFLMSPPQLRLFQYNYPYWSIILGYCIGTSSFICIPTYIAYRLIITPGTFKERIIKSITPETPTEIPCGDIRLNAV
Monoamine transporters; serotonin & dopamine (Homo sapiens), sequence (Q01959 whole entry, looked up): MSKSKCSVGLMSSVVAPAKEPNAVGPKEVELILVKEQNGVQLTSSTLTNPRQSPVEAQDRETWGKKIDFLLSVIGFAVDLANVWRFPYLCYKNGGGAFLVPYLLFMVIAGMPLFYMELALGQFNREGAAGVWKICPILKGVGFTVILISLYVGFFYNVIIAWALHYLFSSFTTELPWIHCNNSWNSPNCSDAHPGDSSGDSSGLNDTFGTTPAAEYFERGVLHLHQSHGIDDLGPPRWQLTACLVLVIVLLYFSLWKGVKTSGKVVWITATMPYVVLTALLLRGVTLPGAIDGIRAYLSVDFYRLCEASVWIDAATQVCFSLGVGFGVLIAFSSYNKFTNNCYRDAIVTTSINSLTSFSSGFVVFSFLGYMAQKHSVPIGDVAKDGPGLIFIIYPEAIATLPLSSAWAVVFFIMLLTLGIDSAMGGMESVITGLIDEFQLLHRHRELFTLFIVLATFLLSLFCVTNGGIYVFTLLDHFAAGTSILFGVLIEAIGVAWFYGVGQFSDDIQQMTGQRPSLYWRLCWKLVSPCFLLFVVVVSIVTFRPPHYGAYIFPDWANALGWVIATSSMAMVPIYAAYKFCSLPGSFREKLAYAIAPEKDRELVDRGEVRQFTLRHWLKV
T3 sequence (P31645 whole entry): as the sequence (P31645 whole entry, looked up) above
T2 sequence (P23975 whole entry): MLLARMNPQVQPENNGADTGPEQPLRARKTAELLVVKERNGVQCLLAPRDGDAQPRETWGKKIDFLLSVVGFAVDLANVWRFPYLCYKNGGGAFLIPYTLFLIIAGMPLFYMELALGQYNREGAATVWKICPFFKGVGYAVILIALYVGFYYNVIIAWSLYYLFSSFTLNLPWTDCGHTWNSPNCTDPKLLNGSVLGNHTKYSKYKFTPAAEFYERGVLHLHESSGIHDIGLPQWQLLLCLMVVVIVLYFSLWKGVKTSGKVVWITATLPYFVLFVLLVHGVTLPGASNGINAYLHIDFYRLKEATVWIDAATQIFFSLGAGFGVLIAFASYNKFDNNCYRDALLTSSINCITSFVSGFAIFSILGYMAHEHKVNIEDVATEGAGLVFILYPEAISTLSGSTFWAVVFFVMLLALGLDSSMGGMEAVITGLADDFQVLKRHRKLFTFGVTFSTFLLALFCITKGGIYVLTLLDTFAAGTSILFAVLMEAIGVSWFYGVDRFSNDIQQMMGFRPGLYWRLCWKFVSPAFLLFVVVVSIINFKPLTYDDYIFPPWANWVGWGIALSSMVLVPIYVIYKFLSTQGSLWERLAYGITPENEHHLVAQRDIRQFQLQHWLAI
Monoamine transporters; Norepinephrine & dopamine (Homo sapiens), sequence (P23975 whole entry, looked up): as the sequence (P23975 whole entry) above
Monoamine transporters; Norepinephrine & dopamine (Homo sapiens), sequence (Q01959 whole entry, looked up): as the sequence (Q01959 whole entry, looked up) above
T1 sequence (Q01959 whole entry): as the sequence (Q01959 whole entry, looked up) above
Sodium-dependent dopamine transporter (Rattus norvegicus, UniProt P23977), sequence (P23977 whole entry): as the sequence (P23977 whole entry) above

OC1(c2ccc(C(F)(F)F)cc2)c2ccccc2C2=NCCN21 (stereo not given)
Ratio [1]: 0.03

OC1(c2ccc(Cl)cc2)c2c(ccc3c2OCO3)C2=NCCN21 (stereo not given)
Ratio [1]: 0.1

COc1cccc2c1C1=NCCN1C2(O)c1ccc(Cl)cc1 (stereo not given)
IC50 [2]: 0.042 µM
Ki [3]: 0.0029 µM
IC50 [4]: 0.0047 µM
Ki [5]: 0.0068 µM
Ki [6]: 0.87 µM
IC50 [7]: 0.28 µM
Ratio [8]: 2.3
Ratio [9]: 300
Ratio [10]: 0.3
Ratio [1]: 9
Ratio [11]: 14.5
Ratio [12]: 0.7

Cc1cc(C)c2c(c1)C1=NCCN1C2(O)c1ccc(Cl)cc1 (stereo not given)
Ratio [1]: 0.6

OC1(c2ccccc2)c2ccccc2C2=NCCN21 (stereo not given)
IC50 [2]: 0.73 µM
Ki [3]: 1.07 µM
IC50 [4]: 0.0028 µM
Ki [5]: 0.1 µM
Ki [6]: 1.76 µM
IC50 [7]: 2.14 µM
Ratio [8]: 0.1
Ratio [9]: 1.6
Ratio [10]: 1.2
Ratio [1]: 0.1
Ratio [11]: 0.7
Ratio [12]: 0.03

C=CCOc1ccc(C2(O)c3ccccc3C3=NCCCN32)cc1 (stereo not given)
Ratio [1]: 0.1

OC1(c2cccc(C(F)(F)F)c2)c2ccccc2C2=NCCN21 (stereo not given)
Ratio [1]: 0.04

COc1ccc(C2(O)c3ccccc3C3=NCCCN32)cc1OC (stereo not given)
Ratio [1]: 0.1

OC1(c2ccc3c(c2)OCO3)c2ccccc2C2=NCCCN21 (stereo not given)
IC50 [13]: 0.00194 µM
IC50 [14]: 0.00221 µM
Ki [3]: 0.00255 µM
Ki [15]: 0.0088 µM
IC50 [4]: 0.00062 µM
Ki [6]: 0.0256 µM
IC50 [7]: 0.083 µM
Ratio [8]: 3.5
Ratio [9]: 10
Ratio [10]: 3.2
Ratio [11]: 0.8
Ratio [12]: 0.07

OC1(c2ccc(Cl)cc2)c2ccccc2C2=NCCCN21 (stereo not given)
IC50 [2]: 0.0037 µM
IC50 [4]: 0.0049 µM
IC50 [7]: 0.053 µM
Ratio [8]: 10.6
Ratio [9]: 23
Ratio [10]: 1.4
Ratio [1]: 8.1 and 10.1
Ratio [11]: 2.2
Ratio [12]: 2.2

OC1(c2ccc(-c3ccccc3)cc2)c2ccccc2C2=NCCN21 (stereo not given)
inhibition [16]: 14.1%
Ratio [1]: < 0.002

OC1(c2ccc(Cl)cc2)c2cccc(-c3ccccc3)c2C2=NCCN21 (stereo not given)
Ratio [1]: 0.1

Oc1ccc(C2(O)c3ccccc3C3=NCCCN32)cc1 (stereo not given)
IC50 [2]: 0.059 µM
Ki [3]: 0.0871 µM
IC50 [4]: 0.0019 µM
Ki [5]: 0.38 µM
Ki [6]: 0.077 µM
IC50 [7]: 0.06 µM
Ratio [8]: 4.4
Ratio [9]: 0.9
Ratio [10]: 0.8
Ratio [1]: 2.4
Ratio [11]: 0.7
Ratio [12]: 0.005

Cc1ccc(C2(O)c3ccccc3C3=NCCN32)cc1 (stereo not given)
Ratio [1]: 0.1

OC1(c2ccccc2)c2c(Cl)cccc2C2=NCCN21 (stereo not given)
Ratio [1]: 0.1

COc1ccc(C2(O)c3ccccc3C3=NCCCN32)cc1 (stereo not given)
IC50 [2]: 0.0304 µM
Ki [3]: 0.0362 µM
IC50 [4]: 0.0041 µM
Ki [5]: 0.084 µM
Ki [6]: 0.0559 µM
IC50 [7]: 0.094 µM
Ratio [8]: 2.3
Ratio [9]: 1.5
Ratio [10]: 1.7
Ratio [1]: 3.2
Ratio [11]: 0.8
Ratio [12]: 0.05

COc1cc(C2(O)c3ccccc3C3=NCCN32)cc(OC)c1OC (stereo not given)
Ratio [1]: < 0.002

COc1ccc(C2(O)c3ccccc3C3=NCCN32)cc1 (stereo not given)
Ratio [1]: 0.4

C=CCOc1cccc(C2(O)c3ccccc3C3=NCCCN32)c1 (stereo not given)
IC50 [13]: 0.219 µM
Ratio [1]: 0.2

CC1(c2ccc(Cl)cc2)c2ccccc2C2=NCCCN21 (stereo not given)
Ratio [1]: 0.3

COCC1(c2ccc(Cl)cc2)c2ccccc2C2=NCCCN21 (stereo not given)
Ratio [1]: < 0.002

COC(=O)c1ccc(C2(O)c3ccccc3C3=NCCN32)cc1 (stereo not given)
Ratio [1]: 0.002

OC1(c2ccccc2)c2cc(Cl)ccc2C2=NCCN21 (stereo not given)
Ratio [1]: 0.1

OC1(c2ccc3c(c2)OCO3)c2ccccc2C2=NCCN21 (stereo not given)
Ratio [1]: 0.4

OC1(c2ccc3c(c2)OCCO3)c2ccccc2C2=NCCN21 (stereo not given)
Ratio [1]: 0.03

COc1ccc2c(c1)C(O)(c1ccc(Cl)cc1)N1CCN=C21 (stereo not given)
IC50 [2]: 0.0167 µM
Ki [3]: 0.006 µM
IC50 [4]: 0.00146 µM
Ki [5]: 0.023 µM
Ki [6]: 1.03 µM
IC50 [7]: 1.96 µM
Ratio [8]: 3.9
Ratio [9]: 172
Ratio [10]: 1.9
Ratio [1]: 3.2
Ratio [11]: 2.8
Ratio [12]: 0.06

OC1(c2ccc(Cl)cc2)c2cc(Cl)c(Cl)cc2C2=NCCN21 (stereo not given)
IC50 [2]: 0.006 µM
Ki [3]: 0.00105 µM
IC50 [4]: 0.01 µM
Ki [5]: 0.04 µM
Ki [6]: 1.35 µM
IC50 [7]: 0.444 µM
Ratio [8]: 38
Ratio [9]: 1280
Ratio [10]: 0.3
Ratio [1]: 0.6
Ratio [11]: 5.7
Ratio [12]: 0.3

OC1(c2ccc(Cl)cc2)c2cccc(F)c2C2=NCCN21 (stereo not given)
IC50 [2]: 0.091 µM
Ki [3]: 0.0231 µM
IC50 [4]: 0.005 µM
Ki [5]: 0.0009 µM
Ki [6]: 0.0381 µM
IC50 [7]: 0.129 µM
Ratio [8]: 0.04
Ratio [9]: 1.65
Ratio [10]: 3.4
Ratio [1]: 3.5
Ratio [11]: 4
Ratio [12]: 5.6

OC1(c2ccc(Cl)cc2)c2ccccc2C2=NCCN21 (stereo not given) [MAZINDOL]
IC50 [4]: 0.0049 µM
IC50 [7]: 0.094 µM

CN(C)Cc1ccc(C2(O)c3ccccc3C3=NCCN32)cc1 (stereo not given)
Ratio [1]: 0.003

COc1cccc2c1C(O)(c1ccc(Cl)cc1)N1CCN=C21 (stereo not given)
IC50 [2]: 0.06 µM
Ki [3]: 0.0103 µM
IC50 [4]: 0.00173 µM
Ki [5]: 0.0231 µM
Ki [6]: 1.99 µM
IC50 [7]: 3.6 µM
Ratio [8]: 2.2
Ratio [9]: 193
Ratio [10]: 1.8
Ratio [1]: 0.6
Ratio [11]: 5.8
Ratio [12]: 0.07

COC1(c2ccc(Cl)cc2)c2ccccc2C2=NCCN21 (stereo not given)
IC50 [13]: 1.01 µM
Ratio [1]: 0.008

Clc1ccc(C2c3ccccc3C3=NCCN32)cc1 (stereo not given)
IC50 [2]: 0.006 µM
Ki [3]: 0.023 µM
IC50 [4]: 0.0069 µM
Ki [5]: 0.17 µM
Ki [6]: 0.026 µM
IC50 [7]: 0.015 µM
Ratio [1]: 1.4

COc1ccc(C2(O)c3ccccc3C3=NCCN32)cc1OC (stereo not given)
Ratio [1]: 0.001

OC1(c2cccnc2)c2ccccc2C2=NCCN21 (stereo not given)
Ratio [1]: 0.013

OC1(c2ccccn2)c2ccccc2C2=NCCN21 (stereo not given)
Ratio [1]: < 0.002

OC1(c2ccncc2)c2ccccc2C2=NCCN21 (stereo not given)
Ratio [1]: 0.1

OC1(c2ccc(OCc3ccccc3)cc2)c2ccccc2C2=NCCCN21 (stereo not given)
Ratio [1]: 0.1
